Measurements pooled from the literature.
Lines come from different studies, so protocols differ.
Target: Serine/threonine-protein kinase MARK1 (MARK1, Homo sapiens, UniProt Q9P0L2)

Compound | observed | method | tested at | remaining binding [%]
O=c1nc(-c2ccccn2)sc2ccccc12 | binding | competition with immobilised ligand | 1 µM | 100
C[C@H]1CCN(c2nccc(-c3cnn4ncccc34)n2)C1 | binding | – | 1 µM | 92
O=C(c1ccc(Nc2ncc(Cl)c(-c3cc4ccccc4s3)n2)cc1)N1CCC(N2CCCC2)CC1 | binding | competition with immobilised ligand | 1 µM | 27
CCN1CCN(Cc2ccc(C(=O)Nc3ccc(C)c(Oc4ccc5c(c4)CC(=O)N5)c3)cc2C(F)(F)F)CC1 | binding | competition with immobilised ligand | 1 µM | 100
O=C(Nc1c[nH]nc1C(=O)NC1CCNCC1)c1cc(F)cc(F)c1 | binding | competition with immobilised ligand | 1 µM | 100
O=C(c1ccc(Nc2nccc(-c3cc4ccccc4s3)n2)cc1)N1CCC(N2CCCC2)CC1 | binding | competition with immobilised ligand | 1 µM | 62
Cn1cc(Cl)c2c(Oc3c(F)cc(Nc4cc(Cl)nc(N)n4)cc3F)ccnc21 | cell-free assay | competition with immobilised ligand | 0.1 µM | 100
C=CC(=O)N1CCC(C(=O)NCC(=O)N2CCN(c3nc(-c4cnc(N)nc4C(F)F)nc(N4CCOCC4)n3)CC2)CC1 | binding | competition with immobilised ligand | 1 µM | 100
COc1cnc(Nc2cccc(S(N)(=O)=O)c2)nc1N1CCN(c2ccccc2)CC1 | binding | competition with immobilised ligand | 1 µM | 100
c1cncc(-c2cccc(Nc3nccc(NC4CCCCC4)n3)c2)c1 | binding | competition with immobilised ligand | 10 µM | 90
FC(F)(F)Oc1cccc(-c2cnc3ccc(-c4ccncc4)nn23)c1 | cell-free assay | competition with immobilised ligand | 5 µM | 79
Cc1cc(NC(=O)c2cccc(S(F)(F)(F)(F)F)c2)cc(-n2ccn3nc(-c4cccnc4)cc23)c1 | cell-free assay | competition with immobilised ligand | 1 µM | 100
N[C@H]1CCN(c2nccc(-c3cnn4ncccc34)n2)C1 | binding | – | 1 µM | 100
Nc1ncc2c(n1)-c1c([nH]c3ccc(C#CC4CC4)cc13)CCCC2 | binding | competition with immobilised ligand | 1 µM | 98
c1cnn2ncc(-c3ccnc(N4CCC45COC5)n3)c2c1 | binding | – | 1 µM | 91
Cc1nc(Cc2cccc(C(F)(F)F)c2)sc1-c1ccc(C(N)=O)nc1 | cell-free assay | competition with immobilised ligand | 1 µM | 90
CN(C)c1ncc(F)c(-c2cnn3ncccc23)n1 | binding | – | 1 µM | 100
CCS(=O)(=O)c1cc2cc(C[C@](O)(CC(C)(C)c3ccc(F)cc3C(N)=O)C(F)(F)F)[nH]c2cn1 | cell-free assay | competition with immobilised ligand | 1 µM | 100
CC1CCCN1c1nccc(-c2cnn3ncccc23)n1 (stereo not shown) | binding | – | 1 µM | 100
COCCOc1nc(-c2ccc(Cl)nc2)nc2c1CN(C(=O)c1ncn3ccccc13)CC2 | cell-free assay | competition with immobilised ligand | 0.1 µM | 100
F[C@@H]1CCN(c2nccc(-c3cnn4ncccc34)n2)C1 | binding | – | 1 µM | 100
Cc1cnc(Nc2ccc(C(=O)N3CCC(N4CCCC4)CC3)cc2)nc1-c1cc2ccccc2s1 | binding | competition with immobilised ligand | 1 µM | 22
